Active and inactive are the calls of the source. The calls are words filed in the database; no cut-off is given here.
Key:
Steryl-sulfatase [1] = biological target: T1, Steryl-sulfatase (Homo sapiens, UniProt P08842); assay: Inhibition of human placental microsomal STS assessed as formation of E1 preincubated for 30 mins followed by addition of E1S as substrate measured after 20 mins by ELISA
T1 sequence (P08842 whole entry): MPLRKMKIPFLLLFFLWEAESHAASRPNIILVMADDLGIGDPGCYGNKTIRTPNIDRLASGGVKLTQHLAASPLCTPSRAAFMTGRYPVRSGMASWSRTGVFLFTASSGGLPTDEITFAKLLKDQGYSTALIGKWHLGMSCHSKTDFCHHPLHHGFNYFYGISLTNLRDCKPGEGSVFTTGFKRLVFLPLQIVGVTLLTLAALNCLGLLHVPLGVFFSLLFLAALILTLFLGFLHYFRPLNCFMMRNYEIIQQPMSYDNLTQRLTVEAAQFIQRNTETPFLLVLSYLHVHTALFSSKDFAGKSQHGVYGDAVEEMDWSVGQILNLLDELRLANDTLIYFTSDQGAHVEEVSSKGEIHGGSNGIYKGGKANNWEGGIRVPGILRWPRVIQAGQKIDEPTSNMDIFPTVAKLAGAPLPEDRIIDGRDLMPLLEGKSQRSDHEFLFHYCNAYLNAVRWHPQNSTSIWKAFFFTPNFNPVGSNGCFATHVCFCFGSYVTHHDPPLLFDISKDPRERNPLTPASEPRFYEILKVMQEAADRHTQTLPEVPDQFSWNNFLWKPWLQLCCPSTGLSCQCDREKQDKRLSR
Procedure, shortened: (§1)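 Human placental STS incubated with estrone sulfate (E1S) as substrate in the presence of inhibitor; estrone (E1) formed was quantified by ELISA.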

[2] = biological target: T2, 17-beta-hydroxysteroid dehydrogenase type 1 (Homo sapiens, UniProt P14061); assay: Inhibition of human placental cytosolic 17beta-HSD1 using [3H]-E1/E1 substrate and NADH after 10 mins by HPLC based radio-detection method
T2 sequence (P14061 whole entry): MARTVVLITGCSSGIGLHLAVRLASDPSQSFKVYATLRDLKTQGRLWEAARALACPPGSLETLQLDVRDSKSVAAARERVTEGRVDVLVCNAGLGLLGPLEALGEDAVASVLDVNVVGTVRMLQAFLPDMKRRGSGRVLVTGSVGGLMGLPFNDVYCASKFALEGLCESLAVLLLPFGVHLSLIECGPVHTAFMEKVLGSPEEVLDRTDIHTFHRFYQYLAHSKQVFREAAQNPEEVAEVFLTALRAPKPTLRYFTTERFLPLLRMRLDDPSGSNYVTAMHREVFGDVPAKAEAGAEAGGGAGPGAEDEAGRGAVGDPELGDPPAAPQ
Procedure, shortened: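 Cell-free assay with the cytosolic fraction of human placenta as the 17β-HSD1 source and radiolabeled E1 as substrate, with test compound present.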

[3] = Drug degradation in Tris-HCl buffer assessed as formation of metabolite containing phenolic OH-group by measuring remaining parent compound levels at pH 7.2 after 30 mins
Procedure, shortened: (§2)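 Compound incubated in 20 mM Tris-HCl buffer, pH 7.2, at 37 °C for 30 min. Remaining parent compound was measured, with sulfamate cleavage to the phenolic OH product monitored.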

[4] = Selectivity factor, ratio of IC50 for human placental microsomal 17beta-HSD2 cells to IC50 for human placental cytosolic 17beta-HSD1
[5] = biological target: T3, 17-beta-hydroxysteroid dehydrogenase type 2 (Homo sapiens, UniProt P37059); assay: Inhibition of human placental microsomal 17beta-HSD2 using [3H]-E2/E2 substrate and NAD+ after 20 mins by HPLC based radio-detection method
T3 sequence (P37059 whole entry): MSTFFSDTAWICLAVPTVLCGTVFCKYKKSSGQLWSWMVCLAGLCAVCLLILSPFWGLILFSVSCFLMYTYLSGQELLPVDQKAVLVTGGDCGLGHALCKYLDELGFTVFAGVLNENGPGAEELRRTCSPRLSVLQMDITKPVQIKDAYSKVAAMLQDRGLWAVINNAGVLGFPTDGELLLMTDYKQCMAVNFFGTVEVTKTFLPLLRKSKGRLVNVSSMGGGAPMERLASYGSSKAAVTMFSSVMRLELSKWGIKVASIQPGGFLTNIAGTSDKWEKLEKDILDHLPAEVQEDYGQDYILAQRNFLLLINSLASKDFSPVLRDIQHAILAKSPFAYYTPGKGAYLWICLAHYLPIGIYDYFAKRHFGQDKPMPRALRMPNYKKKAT

[6] = biological target: T4, Steryl-sulfatase (Homo sapiens) (UniProt P08842); assay: Inhibition of human placental microsomal STS assessed as formation of E1 at 1 uM preincubated for 30 mins followed by addition of E1S as substrate measured after 20 mins by ELISA; procedure, shortened: as §1
T4 sequence (whole entry): T1 sequence (P08842 whole entry)

[7] = Stability of the compound in Tris-HCl buffer at pH 7.2 after 30 mins; format: physicochemical; conditions: pH 7.2, 0.5 h; procedure, shortened: as §2
Steryl-sulfatase [8] = biological target: T1, Steryl-sulfatase; assay: Inhibition of STS in human T47D cells preincubated for 1 hr followed by addition of [3H]-E1S/E1S as substrate measured after 24 hrs by HPLC based radio-detection method; format: cell-based
[9] = biological target: T2, 17-beta-hydroxysteroid dehydrogenase type 1; assay: Inhibition of 17beta-HSD1 in human T47D cells preincubated for 1 hr followed by addition of [3H]-E1/E1 as substrate measured after 30 mins by HPLC based radio-detection method; format: cell-based
Steryl-sulfatase [10] = biological target: T1, Steryl-sulfatase; assay: Irreversible inhibition of STS in human T47D cells preincubated for 2 hrs followed by compound washout and addition of [3H]-E1S/E1S as substrate measured after 24 hrs by HPLC based radio-detection method; format: cell-based
T47D [11] = assay: Antiproliferative activity against E1S/E1-stimulated human T47D cells assessed as reduction in cell viability measured after 7 days after MTT assay; format: functional, cell-based
[12] = biological target: T4, Steryl-sulfatase (Homo sapiens); assay: Inhibition of STS in human T47D cells assessed as [3H]-E1S level at 400 nM after 48 hrs by HPLC based radio-detection method (reference value: 3.9%); format: cell-based; set-up: scale not given: the % may be the effect or the level left
[13] = biological target: T5, 17-beta-hydroxysteroid dehydrogenase type 1 (Homo sapiens) (UniProt P14061); assay: Inhibition of 17beta-HSD1 in human T47D cells assessed as [3H]-E1 level at 400 nM after 48 hrs by HPLC based radio-detection method (reference value: 0.9%); format: cell-based; set-up: scale not given: the % may be the effect or the level left
T5 sequence (whole entry): T2 sequence (P14061 whole entry)

[14] = biological target: T5, 17-beta-hydroxysteroid dehydrogenase type 1 (Homo sapiens); assay: Inhibition of 17beta-HSD1 in human T47D cells assessed as [3H]-E2 level at 400 nM after 48 hrs by HPLC based radio-detection method (reference value: 95.2%); format: cell-based; set-up: scale not given: the % may be the effect or the level left
T47D [15] = assay: Cytotoxicity against human T47D cells assessed as reduction in cell viability at 400 nM after 7 days by MTT assay; format: cell-based; conditions: 168 h, 0.4 µM
HEK293 = assay: Cytotoxicity against HEK293 cells assessed as reduction in cell viability at 0.1 to 1 uM after 48 hrs by MTT assay; format: cell-based; conditions: human, hek293, 48 h
T47D [16] = assay: Antiproliferative activity against E2-stimulated human T47D cells assessed as reduction in cell viability at 400 nM measured after 7 days after MTT assay; format: functional, cell-based
[17] = biological target: T5, 17-beta-hydroxysteroid dehydrogenase type 1 (Homo sapiens); assay: Irreversible inhibition of 17beta-HSD1 in human T47D cells at 50 nM preincubated for 2 hrs followed by compound washout and addition of […] as substrate measured after 24 hrs by HPLC based radio-detection method; format: cell-based
[18] = biological target: T4, Steryl-sulfatase (Homo sapiens); assay: Inhibition of STS in human T47D cells at 1 uM preincubated for 1 hr followed by addition of [3H]-E1S/E1S as substrate measured after 24 hrs by HPLC based radio-detection method; format: cell-based
[19] = biological target: T4, Steryl-sulfatase (Homo sapiens); assay: Irreversible inhibition of STS in human T47D cells at 1 uM preincubated for 2 hrs followed by compound washout and addition of [3H]-E1S/E1S as substrate measured after 24 hrs by HPLC based radio-detection method; format: cell-based
T47D [20] = assay: Antiproliferative activity against E1S/E1-stimulated human T47D cells assessed as cell viability at 50 to 200 nM measured after 7 days after MTT assay relative to control; format: functional
[21] = biological target: T4, Steryl-sulfatase (Homo sapiens); assay: Inhibition of STS in human T47D cells assessed as [3H]-E1S level at 200 nM after 48 hrs by HPLC based radio-detection method; format: cell-based; set-up: scale not given: the % may be the effect or the level left
[22] = biological target: T5, 17-beta-hydroxysteroid dehydrogenase type 1 (Homo sapiens); assay: Inhibition of 17beta-HSD1 in human T47D cells assessed as [3H]-E1 level at 200 nM after 48 hrs by HPLC based radio-detection method (reference value: 0.9%); format: cell-based; set-up: scale not given: the % may be the effect or the level left
[23] = biological target: T5, 17-beta-hydroxysteroid dehydrogenase type 1 (Homo sapiens); assay: Inhibition of 17beta-HSD1 in human T47D cells assessed as [3H]-E2 level at 200 nM after 48 hrs by HPLC based radio-detection method (reference value: 95.2%); format: cell-based; set-up: scale not given: the % may be the effect or the level left

Compound	IC50 (Steryl-sulfatase [1])	IC50 [2]	Ratio IC50 [4]	IC50 [5]	inhibition [6]	Stability [7]	IC50 (Steryl-sulfatase [8])	IC50 [9]	IC50 (Steryl-sulfatase [10])	Activity (T47D [11])	further results
NS(=O)(=O)Oc1ccc(-c2ccc(C(=O)c3c(F)ccc(O)c3F)s2)c(F)c1F	105 nM	2.7 nM	8.6	23.2 nM							Stability [3]: 28%
NS(=O)(=O)Oc1cccc(-c2ccc(C(=O)c3c(F)ccc(O)c3F)s2)c1		2.2 nM	14.2	31.3 nM	< 10%	Stable					
NS(=O)(=O)Oc1cccc(-c2ccc(C(=O)c3c(F)ccc(O)c3F)s2)c1F	123 nM	7.1 nM	2.5	17.4 nM		Stable					
NS(=O)(=O)Oc1ccc(-c2ccc(C(=O)c3c(F)ccc(O)c3F)s2)c(F)c1	19.5 nM	12.2 nM	1.8	22.2 nM		Stable	2.1 nM	42.1 nM	3.1 nM	Dose-dependent effect	
NS(=O)(=O)Oc1ccc(-c2ccc(C(=O)c3c(F)ccc(O)c3F)s2)cc1Cl	143 nM	1.1 nM	33	36.1 nM		Stable	15.6 nM	22.2 nM	16.4 nM	Dose-dependent effect	Activity [12]: 50%; Activity [13]: 48.9%; Activity [14]: 1.1%; Activity (T47D [15]): Non-Toxic; Activity (HEK293): Non-Toxic; Activity (T47D [16]): inactive; inhibition [17]: inactive
NS(=O)(=O)Oc1ccc(-c2ccc(C(=O)c3c(F)ccc(O)c3F)s2)c(F)c1Cl	244 nM	1.4 nM	13.2	18.4 nM							Stability [3]: 22%
NS(=O)(=O)Oc1ccc(-c2ccc(C(=O)c3c(F)ccc(O)c3F)s2)c(Cl)c1	19.4 nM	10.2 nM	1.9	19.1 nM		Stable	3.4 nM	60.9 nM	3.9 nM	Dose-dependent effect	
Cc1cc(-c2ccc(C(=O)c3c(F)ccc(O)c3F)s2)ccc1OS(N)(=O)=O	221 nM	32.4 nM	1	31.2 nM		Stable					
Cc1cc(OS(N)(=O)=O)ccc1-c1ccc(C(=O)c2c(F)ccc(O)c2F)s1	35 nM	43.5 nM	0.9	40 nM		Stable					
O=C(c1ccc(-c2ccc(O)cc2)s1)c1c(F)ccc(O)c1F		3.1 nM	23.1		< 10%			7.9 nM			inhibition [18]: < 5%; inhibition [19]: < 5%; Activity (T47D [20]): 150%; Activity [21]: 3.5%; Activity [22]: 88.4%; Activity [23]: 7.9%
NS(=O)(=O)Oc1ccc(-c2ccc(C(=O)c3c(F)ccc(O)c3F)s2)cc1F	81.8 nM	2.5 nM	5.5	13.7 nM		Stable	5.1 nM	20 nM	5.7 nM	Dose-dependent effect	
NS(=O)(=O)Oc1ccc(-c2ccc(C(=O)c3c(F)ccc(O)c3F)s2)cc1		3.4 nM	8.2	28 nM	< 10%	Stable					
NS(=O)(=O)Oc1ccccc1-c1ccc(C(=O)c2c(F)ccc(O)c2F)s1		22.5 nM	0.2	4.1 nM	< 10%	Stable					

— ChEMBL document CHEMBL4049440, “First Dual Inhibitors of Steroid Sulfatase (STS) and 17β-Hydroxysteroid Dehydrogenase Type 1 (17β-HSD1): Designed Multiple Ligands as Novel Potential Therapeutics for Estrogen-Dependent Diseases” (J Med Chem, 2017)
